In brackets after ≈: the same amount, converted by molar mass. Square brackets hold non-standard residues; d marks the D form. Peptide text beside a SMILES is read from it. Gly(N-CH2-oxan-4-yl) = O=C(O)CNCC1CCOCC1; NCyclohexylmethylGly = O=C(O)CNCC1CCCCC1; NMeL = CN[C@@H](CC(C)C)C(=O)O; NMeA = CN[CH](C)C(=O)O; NEtG = CCNCC(=O)O
Tests used:
[1] = physchem; assay type: physicochemical
[2] = MDCK permeability; assay type: in vitro ADME; details: dog
[3] = target: P-gp (Homo sapiens, UniProt P08183); test: P-gp efflux ratio; assay type: in vitro ADME; details: not told
Chain of P-gp (P08183 whole entry): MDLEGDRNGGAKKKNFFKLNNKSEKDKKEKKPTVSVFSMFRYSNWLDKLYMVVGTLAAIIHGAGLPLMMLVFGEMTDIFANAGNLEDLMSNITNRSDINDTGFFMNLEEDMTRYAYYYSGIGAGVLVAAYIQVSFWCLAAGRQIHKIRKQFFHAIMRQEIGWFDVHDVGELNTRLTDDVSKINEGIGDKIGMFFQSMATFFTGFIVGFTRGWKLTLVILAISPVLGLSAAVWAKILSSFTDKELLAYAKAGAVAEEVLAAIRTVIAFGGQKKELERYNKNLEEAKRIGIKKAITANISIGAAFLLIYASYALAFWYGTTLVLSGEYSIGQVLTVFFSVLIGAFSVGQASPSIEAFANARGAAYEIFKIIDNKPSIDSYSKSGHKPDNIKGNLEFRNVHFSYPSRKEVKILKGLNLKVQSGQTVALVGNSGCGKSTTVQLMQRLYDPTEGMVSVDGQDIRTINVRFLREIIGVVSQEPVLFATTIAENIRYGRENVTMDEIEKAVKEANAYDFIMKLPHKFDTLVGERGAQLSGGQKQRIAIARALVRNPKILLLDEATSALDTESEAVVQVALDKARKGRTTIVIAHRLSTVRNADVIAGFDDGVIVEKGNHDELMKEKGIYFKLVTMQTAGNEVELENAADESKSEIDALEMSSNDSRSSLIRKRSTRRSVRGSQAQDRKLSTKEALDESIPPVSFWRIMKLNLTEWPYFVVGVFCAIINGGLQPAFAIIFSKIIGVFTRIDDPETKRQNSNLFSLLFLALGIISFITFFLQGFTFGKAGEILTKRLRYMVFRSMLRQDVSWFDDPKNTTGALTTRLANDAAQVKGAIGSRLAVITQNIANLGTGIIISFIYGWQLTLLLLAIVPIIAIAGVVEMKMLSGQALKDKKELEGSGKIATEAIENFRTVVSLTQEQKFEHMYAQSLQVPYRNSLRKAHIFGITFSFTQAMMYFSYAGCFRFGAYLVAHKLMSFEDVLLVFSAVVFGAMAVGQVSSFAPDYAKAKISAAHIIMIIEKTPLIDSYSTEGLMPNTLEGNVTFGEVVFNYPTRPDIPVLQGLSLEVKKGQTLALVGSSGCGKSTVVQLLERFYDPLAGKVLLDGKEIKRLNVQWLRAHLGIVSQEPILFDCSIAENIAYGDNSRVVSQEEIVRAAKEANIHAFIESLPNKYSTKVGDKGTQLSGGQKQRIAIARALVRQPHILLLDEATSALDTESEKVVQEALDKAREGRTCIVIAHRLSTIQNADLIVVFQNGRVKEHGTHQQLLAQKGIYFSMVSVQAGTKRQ

[4] = assay type: in vitro ADME; details: microsomes
[5] = assay type: in vitro ADME; details: serum
[6] = oral bioavailability; assay type: in vivo; details: mouse; for bioavailability: in vivo, po, Oral bioavailability, No inhib., no inhibitors, mean (two individual values)
In short: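 Oral dosing in mice with no pretreatment by CYP or P-gp inhibitor. Oral bioavailability (F) reported as the mean of two independent experiments, with the individual values also given.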

[7] = pH 6.8, aqueous solubility at pH 6.8

SMILES | solubility ([1]; pH 1.2, aq. sol. pH 1.2) [µg/mL] | aq. sol. pH 6.8 [1] [μg/mL] | Papp [2] [×10⁻⁶ cm/s] | efflux ratio [3] | microsomal stability [4] [%] | fraction unbound [5] | oral BA (F) ([6]; 3 mg/kg, no CYP or P-gp inhibition) [%] | bioavailability [6] [%] | solubility ([1]; pH 6.8, aq. sol. pH 6.8) [µg/mL] | solubility [1, 7] [µg/mL] | aq. sol. pH 1.2 ([1]; pH 1.2) [μg/mL]
CCN1CC(=O)NC(CC(C)C)C(=O)N(C)C(C)C(=O)NC(CC(C)C)C(=O)N2CCCC2C(=O)N(CC2CCOCC2)CC(=O)NC(CC(C)C)C(=O)N(C)C(C)C(=O)NC(C)C(=O)N2CCCC2C1=O (stereo not drawn) [A03] (cyclo([NEtG]L[NMeA]LP[Gly(N-CH2-oxan-4-yl)]L[NMeA]AP); configuration not given here) | 1800 (≈ 1770 µM) | 1900 | 0.4 | 6.4 | 64 | 0.31 | 1 | 1 | – | – | –
CCN1CC(=O)NC(CC(C)C)C(=O)N(C)C(C)C(=O)NC(CC(C)C)C(=O)N2CCCC2C(=O)N(CC2CCCCC2)CC(=O)NC(CC(C)C)C(=O)N(C)C(C)C(=O)NC(Cc2ccccc2)C(=O)N2CCCC2C1=O (stereo not drawn) [A08] (cyclo([NEtG]L[NMeA]LP[NCyclohexylmethylGly]L[NMeA]FP); configuration not given here) | 2.5 (≈ 2.29 µM) | – | 24.7 | 8.5 | 33 | < 0.002 | – | 5 | 6.8 (≈ 6.24 µM) | 7 (≈ 6.43 µM) | –
CCN1CC(=O)N[C@@H](CC(C)C)C(=O)N(C)[C@@H](C)C(=O)N[C@@H](CC(C)C)C(=O)N2CCC[C@@H]2C(=O)N(CC2CCOCC2)CC(=O)N[C@@H](CC(C)C)C(=O)N(C)[C@@H](C)C(=O)N[C@@H](Cc2ccccc2)C(=O)N2CCC[C@@H]2C1=O [A09] (cyclo([NEtG]L[NMeA]L[dP][Gly(N-CH2-oxan-4-yl)]L[NMeA]F[dP])) | 590 (≈ 541 µM) | 640 | – | 46.9 | 67 | 0.02 | – | 2 | – | – | –

Results, then the compound that gave them:

solubility ([1]; pH 1.2, aq. sol. pH 1.2) [µg/mL] | aq. sol. pH 6.8 [1] [μg/mL] | Papp [2] [×10⁻⁶ cm/s] | efflux ratio [3] | microsomal stability [4] [%] | fraction unbound [5] | oral BA (F) ([6]; 3 mg/kg, no CYP or P-gp inhibition) [%] | bioavailability [6] [%] | solubility ([1]; pH 6.8, aq. sol. pH 6.8) [µg/mL] | solubility [1, 7] [µg/mL] | aq. sol. pH 1.2 ([1]; pH 1.2) [μg/mL] | SMILES
– | 210 | – | – | 53 | – | – | – | – | 210 (≈ 193 µM) | 210 | CCN1CC(=O)N[C@@H](CC(C)C)C(=O)N2CCC[C@@H]2C(=O)N(C)[C@@H](CC(C)C)C(=O)N[C@@H](C)C(=O)N(CC2CCCCC2)CC(=O)N[C@@H](Cc2ccccc2)C(=O)N2CCC[C@@H]2C(=O)N(C)[C@@H](CC(C)C)C(=O)N[C@@H](C)C1=O [B08] (cyclo([NEtG]L[dP][NMeL]A[NCyclohexylmethylGly]F[dP][NMeL]A))
2100 (≈ 1920 µM) | 2200 | – | – | 90 | – | – | 1 | – | – | – | CCN1CC(=O)N[C@@H](CC(C)C)C(=O)N2CCC[C@@H]2C(=O)N(C)[C@@H](CC(C)C)C(=O)N[C@@H](C)C(=O)N(CC2CCOCC2)CC(=O)N[C@@H](Cc2ccccc2)C(=O)N2CCC[C@@H]2C(=O)N(C)[C@@H](CC(C)C)C(=O)N[C@@H](C)C1=O [B09] (cyclo(A[NEtG]L[dP][NMeL]A[Gly(N-CH2-oxan-4-yl)]F[dP][NMeL]))
